From ChEMBL document CHEMBL2390917, “Synthesis and biological evaluation of 2-(5-methyl-4-phenyl-2-oxopyrrolidin-1-yl)-acetamide stereoisomers as novel positive allosteric modulators of sigma-1 receptor” (Bioorg Med Chem, 2013)
Where a name gives a salt, the structure may show the parent alone. The source made the active and inactive calls. The calls are words filed in the database; no cut-off is given here. Residues, ends and D or L forms follow the SMILES beside them.

Columns and labels:
[1] = biological target: Sigma non-opioid intracellular receptor 1 (Rattus norvegicus) (UniProt Q9R0C9); assay: Positive allosteric modulation of Wistar rat sigma 1 receptor assessed as increase in electrically-stimulated vas deferens contraction at 10 uM after 10 mins
In short: (§1)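 Isolated rat vas deferens, proximal ~15 mm segments, in K-H buffer at 32 °C gassed […], with 1.0 g passive tension and a 60 min adaptation. Field-stimulated at 0.1 Hz, 1 ms, 50 V. Cumulative PRE-084 (1–100 µM) was given, then washout and a 30 min rest. Test compound 10 µM was added for 10 min before cumulative PRE-084. Response is % increase over baseline amplitude; n=6, mean ± SEM, paired t-test.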

[2] = biological target: Sigma non-opioid intracellular receptor 1 (Rattus norvegicus) (UniProt Q9R0C9); assay: Positive allosteric modulation of Wistar rat sigma 1 receptor assessed as potentiation of PRE-084 effect on electrically-stimulated vas deferens contraction at 10 uM preincubated for 10 mins followed by PRE-084 addition; in short: as §1
[3] = Binding affinity to P2X receptor (unknown origin) by radioligand displacement assay; parameters: species or system Homo sapiens
[4] = Binding affinity to L-type calcium channel verapamil binding site (unknown origin) by radioligand displacement assay; parameters: species or system Homo sapiens
[5] = Binding affinity to peripheral-type BZD receptor (unknown origin) by radioligand displacement assay; parameters: species or system Homo sapiens
[6] = biological target: Muscarinic acetylcholine receptor M5 (Homo sapiens, UniProt P08912); assay: Binding affinity to human muscarinic M5 receptor by radioligand displacement assay
[7] = Binding affinity to sodium channel site 2 (unknown origin) by radioligand displacement assay; parameters: species or system Homo sapiens
[8] = biological target: 5-hydroxytryptamine receptor 2C (Homo sapiens, UniProt P28335); assay: Binding affinity to human 5-HT2C receptor by radioligand displacement assay
[9] = biological target: Adrenergic receptor alpha-1 (Homo sapiens, UniProt P35348+P25100+P35368); assay: Binding affinity to human adrenergic alpha1 receptor by radioligand displacement assay
[10] = biological target: Type-2 angiotensin II receptor (Homo sapiens, UniProt P50052); assay: Binding affinity to human angiotensin AT2 receptor by radioligand displacement assay
[11] = Binding affinity to P2Y receptor (unknown origin) by radioligand displacement assay; parameters: species or system Homo sapiens
[12] = biological target: 5-hydroxytryptamine receptor 2B (Homo sapiens, UniProt P41595); assay: Binding affinity to human 5-HT2B receptor by radioligand displacement assay
[13] = biological target: Sigma non-opioid intracellular receptor 1 (Homo sapiens, UniProt Q99720)
[14] = Binding affinity to PCP receptor (unknown origin) by radioligand displacement assay; parameters: species or system Homo sapiens
[15] = biological target: Alpha-2A adrenergic receptor (Homo sapiens, UniProt P08913); assay: Binding affinity to human adrenergic alpha2 receptor by radioligand displacement assay
[16] = Binding affinity to GABA-gated chloride channel (unknown origin) by radioligand displacement assay; parameters: species or system Homo sapiens

Chain of Sigma non-opioid intracellular receptor 1 (Rattus norvegicus) (Q9R0C9 whole entry): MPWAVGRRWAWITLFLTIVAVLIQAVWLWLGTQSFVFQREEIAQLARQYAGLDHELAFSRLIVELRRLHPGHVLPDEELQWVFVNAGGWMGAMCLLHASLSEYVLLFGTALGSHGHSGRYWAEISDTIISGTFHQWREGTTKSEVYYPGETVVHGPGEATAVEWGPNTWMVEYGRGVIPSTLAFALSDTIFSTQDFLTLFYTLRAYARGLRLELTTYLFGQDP
Chain of 5-hydroxytryptamine receptor 2B (P41595 whole entry): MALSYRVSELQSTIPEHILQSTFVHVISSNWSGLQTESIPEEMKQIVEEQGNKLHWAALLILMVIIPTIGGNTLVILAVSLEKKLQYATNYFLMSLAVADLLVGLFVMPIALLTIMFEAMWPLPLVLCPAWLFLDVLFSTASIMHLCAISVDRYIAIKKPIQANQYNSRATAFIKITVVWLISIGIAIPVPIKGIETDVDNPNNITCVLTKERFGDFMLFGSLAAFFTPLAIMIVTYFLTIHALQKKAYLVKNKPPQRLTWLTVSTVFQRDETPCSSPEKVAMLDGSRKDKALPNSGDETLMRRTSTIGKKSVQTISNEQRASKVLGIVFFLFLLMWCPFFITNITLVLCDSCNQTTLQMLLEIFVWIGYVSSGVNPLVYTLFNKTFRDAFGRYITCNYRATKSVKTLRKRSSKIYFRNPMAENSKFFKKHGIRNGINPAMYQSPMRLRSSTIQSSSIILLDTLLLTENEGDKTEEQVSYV
Chain of Muscarinic acetylcholine receptor M5 (P08912 whole entry): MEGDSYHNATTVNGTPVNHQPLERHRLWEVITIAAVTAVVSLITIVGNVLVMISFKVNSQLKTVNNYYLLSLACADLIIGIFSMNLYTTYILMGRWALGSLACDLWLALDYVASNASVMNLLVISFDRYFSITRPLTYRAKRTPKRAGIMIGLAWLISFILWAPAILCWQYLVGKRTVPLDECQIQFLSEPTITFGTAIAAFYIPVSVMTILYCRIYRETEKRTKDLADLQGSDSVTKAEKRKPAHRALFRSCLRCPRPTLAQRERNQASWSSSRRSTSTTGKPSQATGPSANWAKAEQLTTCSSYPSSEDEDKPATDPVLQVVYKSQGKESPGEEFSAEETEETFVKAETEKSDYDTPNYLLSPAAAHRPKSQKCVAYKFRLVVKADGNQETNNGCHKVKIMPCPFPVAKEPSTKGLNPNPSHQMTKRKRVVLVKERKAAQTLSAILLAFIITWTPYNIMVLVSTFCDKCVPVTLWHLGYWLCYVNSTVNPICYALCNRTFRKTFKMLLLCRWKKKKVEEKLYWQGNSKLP
Chain of 5-hydroxytryptamine receptor 2C (P28335 whole entry): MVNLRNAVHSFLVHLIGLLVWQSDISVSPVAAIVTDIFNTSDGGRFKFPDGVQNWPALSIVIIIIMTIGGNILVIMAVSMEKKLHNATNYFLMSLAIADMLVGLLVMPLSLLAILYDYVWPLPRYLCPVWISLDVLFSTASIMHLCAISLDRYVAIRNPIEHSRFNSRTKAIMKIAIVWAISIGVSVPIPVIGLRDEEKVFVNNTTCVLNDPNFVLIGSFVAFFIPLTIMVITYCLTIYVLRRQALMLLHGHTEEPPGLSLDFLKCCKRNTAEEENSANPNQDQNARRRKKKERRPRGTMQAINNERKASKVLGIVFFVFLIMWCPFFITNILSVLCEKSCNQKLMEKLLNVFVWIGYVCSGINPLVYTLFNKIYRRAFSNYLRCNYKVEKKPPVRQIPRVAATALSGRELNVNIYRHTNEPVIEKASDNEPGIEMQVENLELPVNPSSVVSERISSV
Chain of Type-2 angiotensin II receptor (P50052 whole entry): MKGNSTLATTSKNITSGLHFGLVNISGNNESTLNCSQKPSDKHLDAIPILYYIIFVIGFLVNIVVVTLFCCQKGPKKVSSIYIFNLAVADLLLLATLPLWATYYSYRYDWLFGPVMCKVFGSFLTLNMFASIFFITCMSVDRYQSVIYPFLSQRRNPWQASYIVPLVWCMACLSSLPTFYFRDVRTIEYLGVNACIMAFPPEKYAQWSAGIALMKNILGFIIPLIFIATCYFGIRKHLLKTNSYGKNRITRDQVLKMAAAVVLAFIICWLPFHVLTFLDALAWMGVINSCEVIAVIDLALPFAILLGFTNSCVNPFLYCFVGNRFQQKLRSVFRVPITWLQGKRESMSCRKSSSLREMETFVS
Chain of Alpha-2A adrenergic receptor (P08913 whole entry): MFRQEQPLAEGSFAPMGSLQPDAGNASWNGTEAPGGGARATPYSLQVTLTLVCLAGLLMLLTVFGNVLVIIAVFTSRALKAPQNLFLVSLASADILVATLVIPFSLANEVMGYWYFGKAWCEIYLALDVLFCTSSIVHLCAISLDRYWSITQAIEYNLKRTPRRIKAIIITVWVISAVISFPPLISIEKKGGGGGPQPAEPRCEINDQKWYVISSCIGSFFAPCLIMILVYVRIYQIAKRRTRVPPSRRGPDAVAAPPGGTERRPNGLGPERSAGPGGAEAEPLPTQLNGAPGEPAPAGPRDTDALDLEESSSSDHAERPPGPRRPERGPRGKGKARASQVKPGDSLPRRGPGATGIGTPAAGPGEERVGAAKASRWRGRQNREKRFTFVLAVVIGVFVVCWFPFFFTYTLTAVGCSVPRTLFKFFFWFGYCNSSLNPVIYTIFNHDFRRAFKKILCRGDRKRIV
Chain of Sigma non-opioid intracellular receptor 1 (Q99720 whole entry): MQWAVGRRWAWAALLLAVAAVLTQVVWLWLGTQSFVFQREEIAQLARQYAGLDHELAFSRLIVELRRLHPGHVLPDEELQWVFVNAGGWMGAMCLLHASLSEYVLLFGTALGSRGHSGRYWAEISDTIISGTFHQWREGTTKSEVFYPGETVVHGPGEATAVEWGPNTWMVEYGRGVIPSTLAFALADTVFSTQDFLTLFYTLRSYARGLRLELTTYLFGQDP

For `C[C@H]1[C@H](c2ccccc2)CC(=O)N1CC(N)=O`, the Activity [1] was “inactive” and the Activity [2] was “Active”.
For `C[C@@H]1[C@H](c2ccccc2)CC(=O)N1CC(N)=O`, the Activity [1] was “inactive” and the Activity [2] was “Active”.
In the case of `Nc1ncnc2c1ncn2[C@@H]1O[C@H](COP(=O)(O)CP(=O)(O)OP(=O)(O)O)[C@@H](O)[C@H]1O` [DIPHOSPHOMETHYLPHOSPHONIC ACID ADENOSYL ESTER], the IC50 [3] is reported as 3.5 nM.
In the case of `COc1ccc(CCN(C)CCCC(C#N)(c2cc(OC)c(OC)c(OC)c2)C(C)C)cc1OC` (stereo not given) [GALLOPAMIL], the IC50 [4] is reported as 20 nM.
For `CCC(C)N(C)C(=O)c1cc2ccccc2c(-c2ccccc2Cl)n1` (stereo not given) [PK-11195], the IC50 [5] was 1.1 nM.
For `C[N+]1(C)CCC(OC(=O)C(c2ccccc2)c2ccccc2)CC1` [4-DAMP], the IC50 [6] was 0.8 nM.
With `COc1ccc(C(=O)O[C@H]2CC[C@@]3(C)[C@@H]4CC[C@H]5[C@]6(O)C[C@H](O)[C@@]7(O)[C@@H](CN8C[C@@H](C)CC[C@H]8[C@@]7(C)O)[C@]6(O)C[C@@]53O[C@]24O)cc1OC` [VERATRIDINE] the IC50 [7] was 7700 nM.
For `COc1cc(OC)c(C(=O)CCCCN2CCC3(CC2)NC(=O)NC3=O)cc1NS(=O)(=O)c1ccc(C(F)(F)F)cc1` [RS-102,221], the IC50 [8] was 5.5 nM.
`CC(C)NCC(O)COc1ccc(CC(N)=O)cc1` (stereo not given) [ATENOLOL] showed an IC50 [9] of 230 nM.
With `CC(C)[C@H](NC(=O)[C@H](CCCNC(=N)N)NC(=O)[C@@H](N)CC(=O)O)C(=O)N[C@@H](Cc1ccc(O)cc1)C(=O)N[C@H](C(=O)N[C@@H](Cc1cnc[nH]1)C(=O)N1CCC[C@H]1C(=O)N[C@@H](C)C(=O)O)C(C)C` [ANGIOTENSIN] (H-DRVYVHPA-OH) the IC50 [10] was 0.13 nM.
With `Nc1ncnc2c1ncn2[C@H]1C[C@H](O)[C@@H](COP(O)(=S)OP(=O)(O)OP(=O)(O)O)O1` (stereo not given in full) the IC50 [11] was 25 nM.
For `COc1cc(CC(C)N)c(OC)cc1I` (stereo not given), the IC50 [12] was 3.2 nM.
With `C[C@@H]1[C@@H](c2ccccc2)CC(=O)N1CC(N)=O` the Activity [1] was “inactive” and the Activity [2] was “Active”.
With `COc1cc2c(cc1OC)C(=O)C(CC1CCN(Cc3ccccc3)CC1)C2` (stereo not given) [DONEPEZIL] the Ki [13] was 14.6 nM.
`C[C@]12N[C@H](Cc3ccccc31)c1ccccc12` [DIZOCILPINE MALEATE] gave an IC50 [14] of 6 nM.
With `Cc1ccc(OCC(O)C(C)NC(C)C)c2c1CCC2` (stereo not given) [ZENIDOLOL] the IC50 [15] was 0.5 nM.
With `C=C(C)[C@@H]1[C@H]2OC(=O)[C@@H]1[C@]1(O)C[C@H]3O[C@]34C(=O)O[C@H]2[C@]14C` [PICROTOXININ] the IC50 [16] was 250 nM.
